Test results reported in ChEMBL document CHEMBL4359902, “Development of novel chromeno[4,3-c]pyrazol-4(2H)-one derivates bearing sulfonylpiperazine as antitumor inhibitors targeting PI3Kα” (Eur J Med Chem, 2019).

Experiments:
HCT-116 = assay: Antiproliferative activity against human HCT116 cells assessed as reduction in cell viability after 48 hrs by MTT assay; format: functional, cell-based; conditions: HCT-116, 48 h
A549 = assay: Antiproliferative activity against human A549 cells assessed as reduction in cell viability after 48 hrs by MTT assay; format: functional, cell-based; conditions: A549, 48 h
Huh-7 = assay: Antiproliferative activity against human HuH7 cells assessed as reduction in cell viability after 48 hrs by MTT assay; format: functional, cell-based; conditions: Huh-7, 48 h
HL-60 = assay: Antiproliferative activity against human HL60 cells assessed as reduction in cell viability after 48 hrs by MTT assay; format: functional, cell-based; conditions: HL-60, 48 h
[1] = molecular target: Phosphatidylinositol 4,5-bisphosphate 3-kinase catalytic subunit alpha isoform (Homo sapiens, UniProt P42336); assay: Inhibition of PI3Kalpha (unknown origin) using diC8-PI(4,5)P2 as substrate incubated for 3 hrs in presence of ATP by fluorescence polarization assay
Phosphatidylinositol 4,5-bisphosphate 3-kinase catalytic subunit alpha isoform, sequence (P42336 whole entry, canonical isoform): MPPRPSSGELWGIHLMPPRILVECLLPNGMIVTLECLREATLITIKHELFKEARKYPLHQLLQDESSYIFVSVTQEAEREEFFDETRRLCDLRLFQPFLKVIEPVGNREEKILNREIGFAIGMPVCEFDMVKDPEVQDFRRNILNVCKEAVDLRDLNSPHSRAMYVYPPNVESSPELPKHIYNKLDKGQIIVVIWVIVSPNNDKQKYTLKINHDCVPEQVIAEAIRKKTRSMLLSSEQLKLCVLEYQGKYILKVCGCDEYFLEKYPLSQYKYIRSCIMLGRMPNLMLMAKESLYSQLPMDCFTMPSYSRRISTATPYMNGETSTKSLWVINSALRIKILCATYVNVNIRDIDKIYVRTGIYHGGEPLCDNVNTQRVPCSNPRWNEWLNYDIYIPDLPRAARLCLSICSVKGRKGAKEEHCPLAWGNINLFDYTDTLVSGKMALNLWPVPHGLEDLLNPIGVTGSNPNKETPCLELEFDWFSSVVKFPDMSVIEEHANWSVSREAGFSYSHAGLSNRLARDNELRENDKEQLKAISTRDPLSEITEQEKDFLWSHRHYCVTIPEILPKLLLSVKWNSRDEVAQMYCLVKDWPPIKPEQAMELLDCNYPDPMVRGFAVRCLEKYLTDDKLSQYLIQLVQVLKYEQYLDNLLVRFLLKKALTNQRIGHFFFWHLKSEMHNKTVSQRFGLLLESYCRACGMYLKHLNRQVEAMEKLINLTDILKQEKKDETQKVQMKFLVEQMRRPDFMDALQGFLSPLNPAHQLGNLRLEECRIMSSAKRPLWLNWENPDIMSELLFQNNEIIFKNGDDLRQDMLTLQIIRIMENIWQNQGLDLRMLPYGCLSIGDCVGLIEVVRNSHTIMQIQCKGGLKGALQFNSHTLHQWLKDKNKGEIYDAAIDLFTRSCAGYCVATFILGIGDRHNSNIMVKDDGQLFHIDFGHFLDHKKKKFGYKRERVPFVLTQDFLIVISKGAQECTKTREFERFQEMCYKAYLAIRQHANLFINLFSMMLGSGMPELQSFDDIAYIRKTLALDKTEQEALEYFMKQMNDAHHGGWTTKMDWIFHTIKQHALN
Outline: (§1)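 Fluorescence polarization competition assay, 10 μL reactions at pH 7: 2.5 mM MgCl₂, 5 mM HEPES, ATP, 10 mM DTT, 50 ng PI3K isoform, diC8-PI(4,5)P2 substrate. After 3 h at room temperature, reactions were chelator-quenched. Phosphoinositide binding protein and fluorophore-labelled tracer were added, then 1 h dark equilibration and polarization read.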

[2] = molecular target: Phosphatidylinositol 4,5-bisphosphate 3-kinase catalytic subunit beta isoform (Homo sapiens, UniProt P42338); assay: Inhibition of PI3Kbeta (unknown origin) using diC8-PI(4,5)P2 as substrate incubated for 3 hrs in presence of ATP by fluorescence polarization assay; outline: as §1
Phosphatidylinositol 4,5-bisphosphate 3-kinase catalytic subunit beta isoform, sequence (P42338 whole entry, canonical isoform): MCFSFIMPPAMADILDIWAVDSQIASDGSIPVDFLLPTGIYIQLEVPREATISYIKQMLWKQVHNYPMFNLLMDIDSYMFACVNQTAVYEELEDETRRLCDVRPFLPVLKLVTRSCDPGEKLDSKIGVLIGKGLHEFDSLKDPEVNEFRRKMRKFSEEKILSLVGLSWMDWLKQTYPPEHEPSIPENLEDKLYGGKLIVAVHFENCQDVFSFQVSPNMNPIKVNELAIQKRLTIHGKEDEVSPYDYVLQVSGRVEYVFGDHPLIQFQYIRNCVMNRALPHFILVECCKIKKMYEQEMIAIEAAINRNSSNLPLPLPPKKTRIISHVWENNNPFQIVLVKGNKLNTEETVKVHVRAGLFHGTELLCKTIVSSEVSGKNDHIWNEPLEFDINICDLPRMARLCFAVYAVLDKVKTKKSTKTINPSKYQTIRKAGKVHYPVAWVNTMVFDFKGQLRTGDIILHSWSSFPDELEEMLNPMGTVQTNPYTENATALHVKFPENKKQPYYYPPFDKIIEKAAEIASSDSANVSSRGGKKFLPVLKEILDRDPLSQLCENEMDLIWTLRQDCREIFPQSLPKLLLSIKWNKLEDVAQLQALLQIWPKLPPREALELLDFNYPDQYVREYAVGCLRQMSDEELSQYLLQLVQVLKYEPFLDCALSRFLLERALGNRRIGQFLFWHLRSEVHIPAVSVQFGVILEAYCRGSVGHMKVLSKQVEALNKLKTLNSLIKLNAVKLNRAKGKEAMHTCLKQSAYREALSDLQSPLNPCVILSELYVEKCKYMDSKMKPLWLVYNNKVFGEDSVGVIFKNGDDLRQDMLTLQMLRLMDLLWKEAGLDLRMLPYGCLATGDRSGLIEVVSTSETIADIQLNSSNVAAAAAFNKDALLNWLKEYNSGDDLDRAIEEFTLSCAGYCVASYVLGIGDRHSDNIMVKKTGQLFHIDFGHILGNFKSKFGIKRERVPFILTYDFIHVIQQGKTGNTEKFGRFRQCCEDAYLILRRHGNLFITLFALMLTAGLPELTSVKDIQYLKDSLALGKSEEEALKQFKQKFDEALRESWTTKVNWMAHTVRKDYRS

[3] = molecular target: Phosphatidylinositol 4,5-bisphosphate 3-kinase catalytic subunit gamma isoform (Homo sapiens, UniProt P48736); assay: Inhibition of PI3Kgamma (unknown origin) using diC8-PI(4,5)P2 as substrate incubated for 3 hrs in presence of ATP by fluorescence polarization assay; outline: as §1
Phosphatidylinositol 4,5-bisphosphate 3-kinase catalytic subunit gamma isoform, sequence (P48736 whole entry, canonical isoform): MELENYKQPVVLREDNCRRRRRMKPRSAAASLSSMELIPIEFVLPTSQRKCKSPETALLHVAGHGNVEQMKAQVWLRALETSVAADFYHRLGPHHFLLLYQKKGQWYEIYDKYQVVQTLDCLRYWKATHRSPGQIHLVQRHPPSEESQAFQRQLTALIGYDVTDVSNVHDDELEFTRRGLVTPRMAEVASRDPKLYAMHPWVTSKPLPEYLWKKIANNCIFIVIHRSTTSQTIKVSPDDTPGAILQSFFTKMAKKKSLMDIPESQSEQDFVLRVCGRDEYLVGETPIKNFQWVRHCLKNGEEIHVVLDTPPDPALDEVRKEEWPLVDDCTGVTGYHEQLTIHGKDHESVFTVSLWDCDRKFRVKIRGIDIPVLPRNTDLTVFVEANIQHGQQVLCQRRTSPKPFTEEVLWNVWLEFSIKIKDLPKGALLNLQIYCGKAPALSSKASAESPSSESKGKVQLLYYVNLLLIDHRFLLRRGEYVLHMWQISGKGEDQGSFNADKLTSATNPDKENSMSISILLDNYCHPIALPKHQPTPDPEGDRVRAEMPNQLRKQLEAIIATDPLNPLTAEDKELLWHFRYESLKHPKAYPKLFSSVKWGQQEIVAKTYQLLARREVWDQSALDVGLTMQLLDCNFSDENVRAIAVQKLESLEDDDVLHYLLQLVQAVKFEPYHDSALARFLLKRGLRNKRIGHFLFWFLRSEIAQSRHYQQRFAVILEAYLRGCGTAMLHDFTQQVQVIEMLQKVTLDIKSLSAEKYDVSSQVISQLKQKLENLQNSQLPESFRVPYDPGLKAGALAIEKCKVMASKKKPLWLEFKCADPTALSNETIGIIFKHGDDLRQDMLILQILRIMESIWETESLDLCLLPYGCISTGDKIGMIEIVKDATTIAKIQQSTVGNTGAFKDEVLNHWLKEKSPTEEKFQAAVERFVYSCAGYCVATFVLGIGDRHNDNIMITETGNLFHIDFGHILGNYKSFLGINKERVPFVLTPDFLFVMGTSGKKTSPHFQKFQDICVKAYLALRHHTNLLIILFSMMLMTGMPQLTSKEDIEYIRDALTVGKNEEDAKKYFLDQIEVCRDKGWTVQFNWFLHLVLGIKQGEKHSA

[4] = molecular target: T1, Phosphatidylinositol 4,5-bisphosphate 3-kinase catalytic subunit delta isoform (Homo sapiens, UniProt O00329); assay: Inhibition of PI3Kdelta (unknown origin) using diC8-PI(4,5)P2 as substrate incubated for 3 hrs in presence of ATP by fluorescence polarization assay; outline: as §1
T1 sequence (O00329 whole entry): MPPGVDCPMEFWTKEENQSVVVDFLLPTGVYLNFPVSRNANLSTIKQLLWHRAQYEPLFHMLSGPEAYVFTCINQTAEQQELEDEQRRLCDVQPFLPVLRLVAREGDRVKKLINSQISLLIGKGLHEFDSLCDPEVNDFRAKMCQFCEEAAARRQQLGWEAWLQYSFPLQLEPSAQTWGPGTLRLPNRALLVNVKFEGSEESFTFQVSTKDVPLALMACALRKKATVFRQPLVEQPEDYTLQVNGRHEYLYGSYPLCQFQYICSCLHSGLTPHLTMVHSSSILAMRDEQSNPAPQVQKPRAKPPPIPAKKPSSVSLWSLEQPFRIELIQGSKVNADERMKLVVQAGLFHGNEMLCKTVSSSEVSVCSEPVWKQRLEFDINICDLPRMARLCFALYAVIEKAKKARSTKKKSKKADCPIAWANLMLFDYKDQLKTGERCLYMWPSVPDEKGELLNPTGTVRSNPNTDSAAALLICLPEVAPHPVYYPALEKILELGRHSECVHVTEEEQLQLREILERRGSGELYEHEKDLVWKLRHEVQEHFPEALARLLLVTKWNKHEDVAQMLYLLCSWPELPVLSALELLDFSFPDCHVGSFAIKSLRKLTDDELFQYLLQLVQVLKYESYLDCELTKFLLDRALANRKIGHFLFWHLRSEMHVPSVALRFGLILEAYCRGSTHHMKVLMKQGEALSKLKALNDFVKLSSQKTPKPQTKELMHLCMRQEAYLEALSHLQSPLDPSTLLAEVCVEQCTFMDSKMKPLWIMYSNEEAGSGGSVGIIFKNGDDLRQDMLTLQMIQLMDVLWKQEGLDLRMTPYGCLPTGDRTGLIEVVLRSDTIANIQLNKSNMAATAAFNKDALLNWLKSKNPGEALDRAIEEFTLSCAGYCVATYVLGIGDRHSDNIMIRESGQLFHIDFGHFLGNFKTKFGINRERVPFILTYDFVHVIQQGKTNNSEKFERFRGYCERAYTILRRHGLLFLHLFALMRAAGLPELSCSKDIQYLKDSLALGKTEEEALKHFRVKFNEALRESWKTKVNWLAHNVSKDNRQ

[5] = Cytotoxicity against human 293T cells; format: cell-based; conditions: HEK-293T cells
[6] = molecular target: Serine/threonine-protein kinase mTOR (Homo sapiens, UniProt P42345); assay: Inhibition of mTOR (unknown origin)

Structure (SMILES)	IC50 (HCT-116)	IC50 (A549)	IC50 (Huh-7)	IC50 (HL-60)	IC50 [1]	IC50 [2]	IC50 [3]	IC50 [4]	CC50 [5]	IC50 [6]
CCCCS(=O)(=O)N1CCN(Cn2cc3c(=O)oc4ccccc4c3n2)CC1	87.9 µM	> 100 µM	> 100 µM	> 100 µM						
CC(C)(C)c1ccc(S(=O)(=O)N2CCN(Cn3cc4c(=O)oc5ccccc5c4n3)CC2)cc1	0.47 µM	0.74 µM	0.9 µM	0.84 µM	0.95 µM	2.65 µM	1.32 µM	0.75 µM	231 µM	> 10 µM
Cc1ccc(C)c(S(=O)(=O)N2CCN(Cn3cc4c(=O)oc5ccccc5c4n3)CC2)c1	0.13 µM	0.48 µM	0.66 µM	0.22 µM	0.3 µM	0.85 µM	0.81 µM	1.42 µM	397 µM	> 10 µM
O=c1oc2ccccc2c2nn(CN3CCN(S(=O)(=O)CCCl)CC3)cc12	45.8 µM	68.7 µM	62.9 µM	78.6 µM						
O=c1oc2ccccc2c2nn(CN3CCN(S(=O)(=O)C4CC4)CC3)cc12	69.3 µM	82 µM	79 µM	71.4 µM						
CCS(=O)(=O)N1CCN(Cn2cc3c(=O)oc4ccccc4c3n2)CC1	> 100 µM	> 100 µM	> 100 µM	> 100 µM						
O=c1oc2ccccc2c2nn(CN3CCN(S(=O)(=O)c4ccc(Cl)cc4)CC3)cc12	0.81 µM	1.21 µM	1.61 µM	0.64 µM	1.55 µM	2.19 µM	2.65 µM	4.72 µM	278 µM	> 10 µM
O=c1oc2ccccc2c2nn(CN3CCN(S(=O)(=O)c4ccc(Br)cc4)CC3)cc12	1.89 µM	3.09 µM	5.08 µM	4.78 µM	8.3 µM	9.71 µM	> 10 µM	9.31 µM	387 µM	> 10 µM
O=c1oc2ccccc2c2nn(CN3CCN(S(=O)(=O)c4ccccc4)CC3)cc12	7.53 µM	13.9 µM	11.3 µM	22.1 µM						
O=c1oc2ccccc2c2nn(CN3CCN(S(=O)(=O)c4ccc([N+](=O)[O-])cc4)CC3)cc12	0.92 µM	2.1 µM	2.82 µM	2.67 µM	2.63 µM	4.14 µM	4.01 µM	5.45 µM	347 µM	> 10 µM
O=c1oc2ccccc2c2nn(CN3CCN(S(=O)(=O)c4ccccc4[N+](=O)[O-])CC3)cc12	4.87 µM	7.66 µM	7.92 µM	8.23 µM	> 10 µM	9.14 µM	8.42 µM	6.15 µM	372 µM	8.37 µM
O=c1oc2ccccc2c2nn(CN3CCN(S(=O)(=O)c4cccc([N+](=O)[O-])c4)CC3)cc12	1.29 µM	3.67 µM	3.65 µM	2.01 µM	6.18 µM	> 10 µM	9.34 µM	> 10 µM	412 µM	> 10 µM
Cn1c(=O)n(-c2ccc(C(C)(C)C#N)cc2)c2c3cc(-c4cnc5ccccc5c4)ccc3ncc21 [DACTOLISIB]	0.24 µM	0.38 µM	0.53 µM	0.91 µM						
O=c1oc2ccccc2c2nn(CN3CCN(S(=O)(=O)c4ccc(F)cc4)CC3)cc12	2.45 µM	5.11 µM	6.44 µM	6.33 µM	8.91 µM	> 10 µM	7.51 µM	9.76 µM	298 µM	9.12 µM
CC(C)c1cc(C(C)C)c(S(=O)(=O)N2CCN(Cn3cc4c(=O)oc5ccccc5c4n3)CC2)c(C(C)C)c1	0.08 µM	0.09 µM	0.14 µM	0.09 µM	0.042 µM	0.21 µM	0.11 µM	0.42 µM	332 µM	> 10 µM
CS(=O)(=O)N1CCN(Cn2cc3c(=O)oc4ccccc4c3n2)CC1	> 100 µM	> 100 µM	97.1 µM	> 100 µM						
O=c1oc2ccccc2c2nn(CN3CCN(S(=O)(=O)C(F)(F)F)CC3)cc12	> 100 µM	> 100 µM	> 100 µM	> 100 µM						
O=c1oc2ccccc2c2nn(CN3CCN(S(=O)(=O)CCCCl)CC3)cc12	38 µM	52.1 µM	48.5 µM	55.1 µM						
Cc1ccc(S(=O)(=O)N2CCN(Cn3cc4c(=O)oc5ccccc5c4n3)CC2)cc1	11.1 µM	21.5 µM	28.5 µM	16.9 µM						
CCCS(=O)(=O)N1CCN(Cn2cc3c(=O)oc4ccccc4c3n2)CC1	57.6 µM	79.7 µM	87.6 µM	89.4 µM						
COc1ccc(S(=O)(=O)N2CCN(Cn3cc4c(=O)oc5ccccc5c4n3)CC2)cc1	12.1 µM	27.4 µM	34 µM	24.5 µM						
